Measured values reported in PMC13103313 (Nature Communications, 2026).

How the values were obtained:
[1] = biological target: NaV1.5 F1760A (Homo sapiens, UniProt Q14524, F1760A); experiment: Whole-cell patch-clamp of NaV1.5 F1760A mutant in HEK293T cells; type: cell-based; conditions: HEK-293T, read-out: inhibition rate, NaV1.5 F1760A
[2] = system: zebrafish larvae; experiment: ISO-induced tachycardia model in zebrafish larvae; type: in vivo; conditions: 100 μM; 10 μM ISO 100 min; zebrafish larvae 3–4 dpf
[3] = system: Na+ current in primary ventricular myocytes; experiment: Voltage-gated Na+ current in rat primary ventricular myocytes; type: cell-based; conditions: 10 µM; rat primary cardiomyocytes; 365 vs 480 nm
In short: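 Ventricular myocytes from 1–2-day-old Sprague-Dawley rats, dissociated with 0.05% trypsin and 0.1% collagenase II, with fibroblasts removed by 2 h pre-plating. Cultured in DMEM with 10% FBS at 37 °C. Whole-cell voltage clamp followed the HEK293T Na+ protocol (hold −120 mV, 50 ms step to −20 mV).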

[4] = biological target: NaV1.5 channels (Homo sapiens, UniProt Q14524); experiment: Whole-cell patch-clamp recording of NaV1.5 currents in HEK293T cells; type: cell-based; conditions: HEK-293T, read-out: inhibition rate, NaV1.5 WT, 100 μM
Chain of NaV1.5 channels (Q14524 whole entry): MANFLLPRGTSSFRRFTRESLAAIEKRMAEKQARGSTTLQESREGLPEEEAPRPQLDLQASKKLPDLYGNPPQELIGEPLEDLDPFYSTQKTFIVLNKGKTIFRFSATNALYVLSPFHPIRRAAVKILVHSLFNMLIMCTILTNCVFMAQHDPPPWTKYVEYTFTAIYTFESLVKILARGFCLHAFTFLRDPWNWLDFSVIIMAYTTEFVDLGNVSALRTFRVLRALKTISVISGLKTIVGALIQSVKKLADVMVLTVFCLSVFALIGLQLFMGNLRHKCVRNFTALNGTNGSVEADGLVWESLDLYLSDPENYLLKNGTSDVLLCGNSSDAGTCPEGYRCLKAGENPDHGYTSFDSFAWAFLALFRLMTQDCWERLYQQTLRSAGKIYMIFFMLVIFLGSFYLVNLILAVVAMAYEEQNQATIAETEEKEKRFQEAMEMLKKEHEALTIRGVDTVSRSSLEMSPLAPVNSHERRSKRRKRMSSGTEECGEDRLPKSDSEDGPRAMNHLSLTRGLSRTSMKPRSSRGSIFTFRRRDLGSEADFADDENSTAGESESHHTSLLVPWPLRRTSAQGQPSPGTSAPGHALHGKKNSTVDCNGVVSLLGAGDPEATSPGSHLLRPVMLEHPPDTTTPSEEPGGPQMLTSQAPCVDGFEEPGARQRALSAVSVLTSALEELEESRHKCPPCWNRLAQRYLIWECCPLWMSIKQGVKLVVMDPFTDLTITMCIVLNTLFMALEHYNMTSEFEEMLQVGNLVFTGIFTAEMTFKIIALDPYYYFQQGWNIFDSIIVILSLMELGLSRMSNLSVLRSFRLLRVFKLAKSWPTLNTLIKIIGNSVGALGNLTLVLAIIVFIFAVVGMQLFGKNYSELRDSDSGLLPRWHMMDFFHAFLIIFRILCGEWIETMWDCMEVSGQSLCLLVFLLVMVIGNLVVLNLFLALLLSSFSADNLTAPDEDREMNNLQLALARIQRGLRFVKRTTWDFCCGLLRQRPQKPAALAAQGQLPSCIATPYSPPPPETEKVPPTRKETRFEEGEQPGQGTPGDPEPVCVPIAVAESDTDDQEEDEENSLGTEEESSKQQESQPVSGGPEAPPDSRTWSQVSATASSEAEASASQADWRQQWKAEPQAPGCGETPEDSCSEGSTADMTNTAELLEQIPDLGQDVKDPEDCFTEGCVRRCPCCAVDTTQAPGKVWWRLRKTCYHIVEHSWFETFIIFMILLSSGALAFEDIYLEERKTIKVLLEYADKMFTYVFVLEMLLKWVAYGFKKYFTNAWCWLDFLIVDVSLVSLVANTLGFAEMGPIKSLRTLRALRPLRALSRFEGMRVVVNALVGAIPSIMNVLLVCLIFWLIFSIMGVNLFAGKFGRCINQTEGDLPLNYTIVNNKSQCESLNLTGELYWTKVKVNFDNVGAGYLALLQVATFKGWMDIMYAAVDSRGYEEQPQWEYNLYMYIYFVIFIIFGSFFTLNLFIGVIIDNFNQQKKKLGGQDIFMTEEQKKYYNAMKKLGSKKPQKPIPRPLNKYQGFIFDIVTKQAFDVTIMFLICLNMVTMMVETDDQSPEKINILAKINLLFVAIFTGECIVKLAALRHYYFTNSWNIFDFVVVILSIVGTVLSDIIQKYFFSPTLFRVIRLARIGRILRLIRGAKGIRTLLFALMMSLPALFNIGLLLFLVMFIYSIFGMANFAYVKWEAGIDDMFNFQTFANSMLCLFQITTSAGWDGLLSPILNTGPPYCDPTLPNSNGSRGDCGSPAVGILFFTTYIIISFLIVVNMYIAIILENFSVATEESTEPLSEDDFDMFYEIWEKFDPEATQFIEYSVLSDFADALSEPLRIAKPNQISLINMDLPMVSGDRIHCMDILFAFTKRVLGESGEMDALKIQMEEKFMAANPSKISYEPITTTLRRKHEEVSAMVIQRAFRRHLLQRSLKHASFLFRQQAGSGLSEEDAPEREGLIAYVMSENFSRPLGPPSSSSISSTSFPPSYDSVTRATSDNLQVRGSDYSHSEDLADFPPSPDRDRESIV

[5] = system: zebrafish larvae; experiment: Heart rate recording in zebrafish larvae; type: in vivo; conditions: 10 μM
[6] = biological target: NaV1.5 V405A (Homo sapiens, UniProt Q14524, V405A); experiment: Whole-cell patch-clamp of NaV1.5 V405A mutant in HEK293T cells; type: cell-based; conditions: HEK-293T, read-out: inhibition rate, NaV1.5 V405A

Chain of NaV1.5 F1760A (Q14524 whole entry F1760A): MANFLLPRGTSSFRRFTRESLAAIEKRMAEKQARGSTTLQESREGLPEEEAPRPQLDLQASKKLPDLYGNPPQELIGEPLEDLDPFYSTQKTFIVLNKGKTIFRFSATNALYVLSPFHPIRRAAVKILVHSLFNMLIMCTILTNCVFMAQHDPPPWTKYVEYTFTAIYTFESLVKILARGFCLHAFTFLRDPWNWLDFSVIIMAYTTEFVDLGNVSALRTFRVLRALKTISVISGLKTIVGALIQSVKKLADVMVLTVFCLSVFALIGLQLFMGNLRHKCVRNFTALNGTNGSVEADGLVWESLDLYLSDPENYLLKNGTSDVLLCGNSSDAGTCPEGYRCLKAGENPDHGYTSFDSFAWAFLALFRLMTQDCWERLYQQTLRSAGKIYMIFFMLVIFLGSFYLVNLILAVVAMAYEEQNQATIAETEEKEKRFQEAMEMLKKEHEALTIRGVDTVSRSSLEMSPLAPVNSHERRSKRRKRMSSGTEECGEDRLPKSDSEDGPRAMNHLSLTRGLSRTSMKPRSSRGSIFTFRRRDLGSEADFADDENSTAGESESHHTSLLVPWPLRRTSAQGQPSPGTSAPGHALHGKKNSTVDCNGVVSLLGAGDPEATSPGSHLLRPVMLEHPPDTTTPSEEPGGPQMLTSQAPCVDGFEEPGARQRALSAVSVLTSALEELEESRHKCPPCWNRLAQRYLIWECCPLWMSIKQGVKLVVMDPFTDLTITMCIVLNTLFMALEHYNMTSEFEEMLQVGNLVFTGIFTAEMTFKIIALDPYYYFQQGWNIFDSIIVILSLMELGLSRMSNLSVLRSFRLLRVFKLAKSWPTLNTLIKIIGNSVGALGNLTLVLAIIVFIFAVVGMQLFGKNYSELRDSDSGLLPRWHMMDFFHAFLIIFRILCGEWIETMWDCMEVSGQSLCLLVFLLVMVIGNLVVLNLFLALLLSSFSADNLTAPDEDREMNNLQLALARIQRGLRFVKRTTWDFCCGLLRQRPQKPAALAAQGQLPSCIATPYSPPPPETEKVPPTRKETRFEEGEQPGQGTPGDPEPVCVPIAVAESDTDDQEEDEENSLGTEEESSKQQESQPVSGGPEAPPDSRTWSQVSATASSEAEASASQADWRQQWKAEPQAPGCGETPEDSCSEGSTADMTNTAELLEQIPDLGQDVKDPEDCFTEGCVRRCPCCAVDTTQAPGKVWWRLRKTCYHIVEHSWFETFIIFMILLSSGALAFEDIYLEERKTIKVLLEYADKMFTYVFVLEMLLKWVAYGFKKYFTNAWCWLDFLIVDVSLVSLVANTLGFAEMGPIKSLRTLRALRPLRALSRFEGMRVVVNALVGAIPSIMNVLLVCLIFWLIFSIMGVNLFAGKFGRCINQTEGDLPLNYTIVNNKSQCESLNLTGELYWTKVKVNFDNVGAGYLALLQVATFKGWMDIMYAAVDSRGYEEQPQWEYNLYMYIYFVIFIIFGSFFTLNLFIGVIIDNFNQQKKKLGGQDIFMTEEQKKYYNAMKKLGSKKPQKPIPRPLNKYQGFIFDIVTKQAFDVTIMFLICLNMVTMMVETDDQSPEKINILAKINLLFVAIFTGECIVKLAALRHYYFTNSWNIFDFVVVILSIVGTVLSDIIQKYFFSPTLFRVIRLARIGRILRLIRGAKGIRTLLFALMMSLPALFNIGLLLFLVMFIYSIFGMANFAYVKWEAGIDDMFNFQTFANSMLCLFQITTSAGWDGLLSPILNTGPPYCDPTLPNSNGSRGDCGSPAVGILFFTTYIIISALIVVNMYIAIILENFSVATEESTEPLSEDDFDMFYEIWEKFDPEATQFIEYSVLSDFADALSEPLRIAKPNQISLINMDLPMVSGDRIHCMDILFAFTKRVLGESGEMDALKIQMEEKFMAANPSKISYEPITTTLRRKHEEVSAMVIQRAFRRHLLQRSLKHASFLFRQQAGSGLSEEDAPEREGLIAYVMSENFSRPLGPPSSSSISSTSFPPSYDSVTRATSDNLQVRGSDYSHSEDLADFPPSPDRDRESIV

## C=C[C@H]1C[N@@]2CC[C@H]1C[C@@H]2[C@@H](O)c1ccnc2ccc(OC)cc12 [Quinidine, quinidine]
[1]
  inhibition at 100 µM: 32.6 ± 1.8%
[2]
  effect on heart rate in ISO-pretreated larvae: markedly attenuate heart rate
[3]
  photoswitching efficacy (optical control), Na+ current: 0.8 ± 0.8%
[4]
  inhibition at 100 µM: 77.6 ± 3.2%
[5]; soaking 1-[…] in the dark, zebrafish larvae 2 dpf
  heart rate normalized to control in dark: 90.8 ± 1.4%
[5]; 365 nm followed by 480 nm illumination, 5 min each
  heart rate normalized to control in dark: 91.6 ± 1.3%
[5]; after 365 nm illumination for 5 min
  heart rate normalized to control in dark: 93.9 ± 0.9%
[6]
  inhibition at 100 µM: 51.2 ± 2.3%
